These results are taken from paper PMC7439260 (ACS Omega, 2020).

Structures can show the parent of a compound that is named as a salt. Where a SMILES comes first, the peptide text is derived from it. [ ]: non-standard residue; d: D form. Hyp = O=C(O)[C@@H]1C[C@@H](O)CN1

One data set deals with bleeding time. As to the kind of experiment: Tail bleeding assay. The format is in vivo, ICR mice. The settings on record: mice, n = 10; for Effect on bleeding time (BT) (in words): doses of 300 and 400 μmol/kg b.w. oral; for Bleeding time (BT): 100 μmol/kg b.w. oral, tail cut 3 mm, saline 37 °C, maximum 900 s.
The subject of the next data set is thymus and spleen. Description: Thymus index and spleen index. In kind it is in vivo, ICR mice. Conditions: oral administration at doses of 300 or 450 μmol/kg b.w.; mice. The method in brief: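 The same orally dosed ICR mice (300 or 450 μmol/kg b.w. peptide, saline vehicle) were weighed and sacrificed after the tail-bleeding test. Thymus and spleen were excised, washed in PBS, blotted and weighed. Indices were computed as organ weight / body weight (mg/g). Gross appearance of the organs was checked for atrophy, hyperplasia or swelling.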

The subject of data set [1] is human platelet aggregation. The settings on record: at 1 mg/mL; cited from earlier work.
Data set [2] relates to platelet aggregation induced by ADP. The settings on record: read-out: IC50 of antiplatelet activity induced by ADP; cited from earlier work.
The test system is the same in data set [3]. Description: Inhibition of ADP-induced platelet aggregation in vitro. In kind it is cell-based, rat. The settings on record: data not shown. The method in brief: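 Rat aortic blood was anticoagulated with sodium citrate (1:9, v/v) and spun at 50 × g for 10 min to give PRP. A further 750 × g, 10 min spin gave PPP, used to dilute PRP to 2–3 × 10^8. PRP was preincubated with buffer or peptide for 5 min at 37 °C, then ADP (0.1 mM) was added. Aggregation at 5 min was read on an aggregometer. Inhibition % was calculated versus the buffer control, and IC50 was derived by curve fitting.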

Regarding `N[C@@H](CC(=O)O)C(=O)N[C@@H](CCC(=O)O)C(=O)NCC(=O)N1CCC[C@H]1C(=O)O` [DEGP, Asp-Glu-Gly-Pro] (H-DEGP-OH), in the data set on bleeding time, the “Effect on bleeding time (BT) (in words)” value is on record as “no significant increase in BT”. Besides, the “Acute toxicological effects (in words)” value in the data set on thymus and spleen is listed as “no acute toxicological effects”.
In the case of `O=C(O)CC[C@H](NC(=O)CNC(=O)[C@@H]1C[C@@H](O)CN1)C(=O)N[C@@H](Cc1ccccc1)C(=O)NCC(=O)O` [OGEFG, Hyp-Gly-Glu-Phe-Gly] (H-[Hyp]GEFG-OH), in the data set on bleeding time, the “Effect on bleeding time (BT) (in words)” value is “no significant increase in BT”. For the same compound, the “Acute toxicological effects (in words)” value with thymus and spleen is reported as “no acute toxicological effects”.
Turning to `CC(=O)Oc1ccccc1C(=O)O` [aspirin, Aspirin, reference compound], in the data set on bleeding time, the “Bleeding time (BT)” value turned out to be 5.345 min.
On to `COC(=O)[C@H](c1ccccc1Cl)N1CCc2sccc2C1` [clopidogrel, clopidogrel hydrogen sulfate, reference compound], for which, in the data set with bleeding time, the “Bleeding time (BT)” value is listed as greater than 15 min.
On to LTFPRIVFVLG, for which the “Inhibition of platelet aggregation” value in data set [1] is given as 76.69%.
The term IC50 denotes the concentration that gives 50% inhibition. For the compound SSGE, in data set [2], the IC50 was 480 µM.
Turning to VFPQ, the “Activity against ADP-induced platelet aggregation (in words)” value in data set [3] is reported as “poor activities”.
